Blank lines part the entries; values can stand above or below the molecule they belong to. Active and inactive are the calls of the source. The calls are words filed in the database; no cut-off is given here.
What was measured:
[1] = molecular target: Aldo-keto reductase family 1 member B1 (Bos taurus) (UniProt P16116); assay: Inhibition of aldose reductase activity in partially purified bovine lens preparation at 4*10 e-8 M
Rattus norvegicus [2] = assay: Tested for in vivo inhibition of galactitol accumulation in the lens of galactose-fed rats at the dose of 46.1 (mg/kg/day); NS=Not significant; format: functional, organism-based; settings: Lens of camera-type eye
Rattus norvegicus [3] = assay: Tested for in vivo inhibition of galactitol accumulation in the sciatic nerve of galactose-fed rats at the dose of 46.1 (mg/kg/day); NS=Not significant; format: functional, organism-based
Summary of the method: (§1)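 Rats were given a 20% galactose diet for 4 days, with the test compound administered in the diet. Sciatic nerve galactitol accumulation was measured, and activity is given as % inhibition at the stated daily dose (mg/kg/day). Values are mean ± SEM, n = 6 animals; p < 0.01 unless indicated. NS means no significant inhibition of polyol accumulation.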

Rattus norvegicus [4] = assay: Tested for in vivo inhibition of galactitol accumulation in the sciatic nerve of galactose-fed rats at the dose of 24 (mg/kg/day); NS=Not significant; format: functional, organism-based; summary of the method: as §1
Rattus norvegicus [5] = assay: Tested for in vivo inhibition of galactitol accumulation in the lens of galactose-fed rats at the dose of 24 (mg/kg/day); NS=Not significant; format: functional, organism-based; settings: Lens of camera-type eye
Rattus norvegicus [6] = assay: Tested for in vivo inhibition of galactitol accumulation in the lens of galactose-fed rats at the dose of 54 (mg/kg/day); NS=Not significant; format: functional, organism-based; settings: Lens of camera-type eye
Rattus norvegicus [7] = assay: tTested for in vivo inhibition of galactitol accumulation in the sciatic nerve of galactose-fed rats at the dose of 54 (mg/kg/day); NS=Not significant; format: functional, organism-based
Summary of the method: (§2)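 Rats fed a 20% galactose diet for 4 days, with test compound given in the diet at the stated daily dose (mg/kg/day). Read-out is inhibition of galactitol (polyol) accumulation in sciatic nerve. Values are % inhibition, mean ± SEM of six animals; p < 0.01 unless marked (some p < 0.05). NS = no significant inhibition of polyol accumulation. Tolrestat was the reference standard.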

[8] = molecular target: Aldo-keto reductase family 1 member B1 (Bos taurus) (UniProt P16116); assay: Inhibition of aldose reductase activity in partially purified bovine lens preparation at 10e-5 M
Summary of the method: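 Partially purified bovine lens aldose reductase. Reduction of DL-glyceraldehyde substrate followed spectrophotometrically. Activity expressed as average inhibition at the tested concentrations, 1×10^-5, 1×10^-6, 1×10^-7 and 4×10^-6 M as printed; IC50 in M where given.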

Rattus norvegicus [9] = assay: Tested for in vivo inhibition of galactitol accumulation in the lens of galactose-fed rats at the dose of 5.3 (mg/kg/day); NS=Not significant; format: functional, organism-based; settings: Lens of camera-type eye
Rattus norvegicus [10] = assay: Tested for in vivo inhibition of galactitol accumulation in the sciatic nerve of galactose-fed rats at the dose of 5.3 (mg/kg/day); NS=Not significant; format: functional, organism-based; summary of the method: as §2
Rattus norvegicus [11] = assay: Tested for in vivo inhibition of galactitol accumulation in the lens of galactose-fed rats at the dose of 54.8 (mg/kg/day); NS=Not significant; format: functional, organism-based; settings: Lens of camera-type eye
Rattus norvegicus [12] = assay: Tested for in vivo inhibition of galactitol accumulation in the sciatic nerve of galactose-fed rats at the dose of 54.8 (mg/kg/day); format: functional; summary of the method: as §2
Rattus norvegicus [13] = assay: Tested for in vivo inhibition of galactitol accumulation in the sciatic nerve of galactose-fed rats at the dose of 91.6 (mg/kg/day); NS=Not significant; format: functional, organism-based; summary of the method: as §2
Rattus norvegicus [14] = assay: Tested for in vivo inhibition of galactitol accumulation in the lens of galactose-fed rats at the dose of 91.6 (mg/kg/day); NS=Not significant; format: functional, organism-based; settings: Lens of camera-type eye
Summary of the method: (§3)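 Galactosemic rats were fed 20% galactose for 4 days, with the compound mixed into the diet. […] galactitol accumulation was measured, and activity is given as % inhibition at the stated daily dose (mg/kg/day). Values are mean ± SEM of six animals; p < 0.01 unless indicated. NS means no significant inhibition of polyol accumulation.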

Rattus norvegicus [15] = assay: Tested for in vivo inhibition of galactitol accumulation in the sciatic nerve of galactose-fed rats at the dose of 1.1 (mg/kg/day); NS=Not significant
[16] = molecular target: Aldo-keto reductase family 1 member B1 (Bos taurus) (UniProt P16116); assay: Compound was tested in vitro for inhibition of aldose reductase activity in partially purified bovine lens preparation at 10 e-8 M
Rattus norvegicus [17] = assay: Tested for in vivo inhibition of galactitol accumulation in the sciatic nerve of galactose-fed rats.4.9 (mg/kg/day); NS=Not significant; format: functional, organism-based; summary of the method: as §2
Rattus norvegicus [18] = assay: Tested for in vivo inhibition of galactitol accumulation in the lens of galactose-fed rats at the dose of 4.9 (mg/kg/day); NS=Not significant; format: functional, organism-based; settings: Lens of camera-type eye
Rattus norvegicus [19] = assay: Tested for in vivo inhibition of galactitol accumulation in the sciatic nerve of galactose-fed rats at the dose of 48 (mg/kg/day); format: functional; summary of the method: as §2
Rattus norvegicus [20] = assay: Tested for in vivo inhibition of galactitol accumulation in the lens of galactose-fed rats at the dose of 4.7 (mg/kg/day); NS=Not significant; format: functional, organism-based; settings: Lens of camera-type eye
Rattus norvegicus [21] = assay: Tested for in vivo inhibition of galactitol accumulation in the sciatic nerve of galactose-fed rats at the dose of 4.7 (mg/kg/day); format: functional; summary of the method: as §1
Rattus norvegicus [22] = assay: Tested for in vivo inhibition of galactitol accumulation in the lens of galactose-fed rats at the dose of 48 (mg/kg/day); format: functional, Lens of camera-type eye
Rattus norvegicus [23] = assay: Tested for in vivo inhibition of galactitol accumulation in the sciatic nerve of galactose-fed rats at the dose of 24; NS=Not significant; format: functional, organism-based; summary of the method: as §1
Rattus norvegicus [24] = assay: Tested for in vivo inhibition of galactitol accumulation in the sciatic nerve of galactose-fed rats at the dose of 9.9 (mg/kg/day); NS=Not significant; format: functional, organism-based; summary of the method: as §2
Rattus norvegicus [25] = assay: Tested for in vivo inhibition of galactitol accumulation in the lens of galactose-fed rats at the dose of 25.0 (mg/kg/day); NS=Not significant; format: functional, organism-based; settings: Lens of camera-type eye
Rattus norvegicus [26] = assay: Tested for in vivo inhibition of galactitol accumulation in the sciatic nerve of galactose-fed rats. at the dose of 25.0 (mg/kg/day); NS=Not significant; format: functional, organism-based; summary of the method: as §2
Rattus norvegicus [27] = assay: Tested for in vivo inhibition of galactitol accumulation in the lens of galactose-fed rats at the dose of 55.4 (mg/kg/day); NS=Not significant; format: functional, organism-based; settings: Lens of camera-type eye; summary of the method: as §3
Rattus norvegicus [28] = assay: Tested for in vivo inhibition of galactitol accumulation in the sciatic nerve of galactose-fed rats at the dose of 55.4 (mg/kg/day); NS=Not significant; format: functional, organism-based; summary of the method: as §2

SMILES: O=C1CC2(N1)C(=O)N(Cc1ccc(Br)cc1F)C(=O)c1ccc(F)cc12 (stereo not drawn)
inhibition (Rattus norvegicus [6]): inactive
inhibition (Rattus norvegicus [7]): inactive

SMILES: COC(=O)N(C(=O)OC)N1C(=O)CC2(C(=O)N(Cc3ccc(Br)cc3F)C(=O)c3ccccc32)C1=O (stereo not drawn)
inhibition [8]: inactive
inhibition (Rattus norvegicus [11]): inactive
Inhibition (Rattus norvegicus [12]): 50%

SMILES: CCCN1C(=O)c2ccccc2C(CC(=O)NC(=O)OC)C1=O (stereo not drawn)
inhibition [8]: inactive
inhibition (Rattus norvegicus [13]): inactive
inhibition (Rattus norvegicus [14]): inactive

SMILES: CCN1C(=O)CC2(C(=O)N(C)C(=O)c3ccc(Cl)cc32)C1=O (stereo not drawn)
inhibition [8]: inactive
inhibition (Rattus norvegicus [15]): inactive

SMILES: O=C1c2ccccc2C2(CC(=O)N(N=C3CCCC3)C2=O)C(=O)N1Cc1ccc(Br)cc1F (stereo not drawn)
inhibition [8]: inactive
Inhibition (Rattus norvegicus [19]): 82%
inhibition (Rattus norvegicus [20]): inactive
Inhibition (Rattus norvegicus [21]): 86%
Inhibition (Rattus norvegicus [22]): 76%

SMILES: O=C1c2ccccc2C2(CC(=O)N(NS(=O)(=O)C(F)(F)F)C2=O)C(=O)N1Cc1ccc(Br)cc1F (stereo not drawn)
inhibition [8]: inactive
inhibition (Rattus norvegicus [27]): inactive
inhibition (Rattus norvegicus [28]): inactive

Continued, in another order:

inhibition [1]: 61%
SMILES: COc1ccc2c(c1)C(=O)N(Cc1ccc(Br)cc1F)C(=O)C2CC(=O)O (stereo not drawn)
inhibition (Rattus norvegicus [2]): inactive
inhibition (Rattus norvegicus [3]): inactive

inhibition [1]: 62%
SMILES: O=C(O)CC1C(=O)N(Cc2nc3cc(C(F)(F)F)ccc3s2)C(=O)c2ccc(F)cc21 (stereo not drawn)
inhibition (Rattus norvegicus [4]): inactive
inhibition (Rattus norvegicus [5]): inactive

inhibition [8]: inactive
SMILES: CN1C(=O)c2ccc(Cl)cc2C(CC(N)=O)C1=O (stereo not drawn)
inhibition (Rattus norvegicus [9]): inactive
inhibition (Rattus norvegicus [10]): inactive

inhibition [16]: 35%
SMILES: CN1C(=O)c2ccc(Cl)cc2C(CC(=O)O)C1=O (stereo not drawn)
inhibition (Rattus norvegicus [17]): inactive
inhibition (Rattus norvegicus [18]): inactive

inhibition [1]: 65%
SMILES: O=C(O)CC1C(=O)N(Cc2nc3cc(C(F)(F)F)ccc3s2)C(=O)c2ccccc21 (stereo not drawn)
inhibition (Rattus norvegicus [5]): inactive
inhibition (Rattus norvegicus [23]): inactive

inhibition [8]: inactive
SMILES: CON1C(=O)CC2(C(=O)N(Cc3ccc(Br)cc3F)C(=O)c3ccccc32)C1=O (stereo not drawn)
inhibition (Rattus norvegicus [24]): inactive

inhibition [1]: 57%
SMILES: O=C(O)CC1C(=O)N(Cc2ccc(Br)cc2F)C(=O)c2ccc(Cl)cc21 (stereo not drawn)
inhibition (Rattus norvegicus [25]): inactive
inhibition (Rattus norvegicus [26]): inactive

From ChEMBL document CHEMBL1127562, “N-substituted spirosuccinimide, spiropyridazine, spiroazetidine, and acetic acid aldose reductase inhibitors derived from isoquinoline-1,3-diones. 2” (J Med Chem, 1994)
